Drawing on ChEMBL document CHEMBL1221374, “Synthesis, proapoptotic screening, and structure-activity relationships of novel aza-lupane triterpenoids” (Bioorg Med Chem Lett, 2010), this text covers IC50 and Activity for 7 compounds.

In experiment [1] the test system is HT-29. The experiment can be described thus: Cytotoxicity against human HT-29 cells after 72 hrs by MTS assay. It is filed as functional, cell-based. The settings on record: HT-29, 72 h. In short, it runs like this:
(§1)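 Cells (1 × 10^4/well) seeded the evening before. Compounds were taken from 10 mM DMSO stock into growth medium and tested at 2, 10, 25, 50 and 75 µM, four wells each, with DMSO-matched controls. Exposure was 72 h, then MTS reagent for 1.5-4 h at 37 °C, and formazan A490 was read against DMSO-treated cells. IC50 is the mean of four wells from one experiment, or of three experiments where stated.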
(In general: Tetrazolium assays rely on reduction of a dye to a coloured formazan, in cell work by metabolically active cells.)

In experiment [2] the test system is SK-MEL-2. Briefly: Cytotoxicity against human SK-MEL-2 cells after 72 hrs by MTS assay. It is filed as functional, cell-based. To be noted: SK-MEL-2, 72 h. The method in brief: as §1
Experiment [3] has as its system MCF7. The experiment can be described thus: Cytotoxicity against human MCF7 cells after 72 hrs by MTS assay. It is filed as functional, cell-based. The settings on record: MCF7, 72 h. The method in brief: as §1
Experiment [4] has as its system A-375. The experiment can be described thus: Cytotoxicity against human A375 cells after 72 hrs by MTS assay. It is filed as functional, cell-based. The settings on record: A-375, 72 h. In short, it runs like this: as §1
Experiment [5] relates to Daoy. The experiment can be described thus: Cytotoxicity against human DaOY cells after 72 hrs by MTS assay. It is filed as functional, cell-based. In short, it runs like this:
as §1

The test system of experiment [6] is SK-MEL-2 (Homo sapiens). Briefly: Induction of apoptosis in human SK-MEL-2 cells assessed as necrotic cells at 7.5 uM after 16 hrs by annexin assay.
The test system of experiment [7] is SK-MEL-2 (Homo sapiens). Briefly: Induction of apoptosis in human SK-MEL-2 cells assessed as apoptotic cells at 7.5 uM after 16 hrs by annexin assay.
A short description of experiment [8]: Cytotoxicity against human LN229 cells after 72 hrs by MTS assay. It is filed as functional, cell-based. To be noted: LN-229, 72 h. The method in brief:
as §1

The test system of experiment [9] is OVCAR-3. Briefly: Cytotoxicity against human OVCAR-3 cells after 72 hrs by MTS assay. The class given is functional, cell-based. To be noted: OVCAR-3, 72 h.
For experiment [10], the system named is OVCAR-3. The experiment can be described thus: Cytotoxicity against human OVCAR-3 cells after 120 hrs by MTS assay. To be noted: OVCAR-3, 120 h.

Broadly, the IC50 is the concentration that gives 50% inhibition.

Turning to `C=C(CNCCc1ccc(O)cc1)[C@@H]1CC[C@]2(CO)CC[C@]3(C)[C@H](CC[C@@H]4[C@@]5(C)CCC(N)C(C)(C)[C@@H]5CC[C@]43C)[C@@H]12` (some centres undefined), the IC50 in experiment [1] is 2 µM; in experiment [2], 3 µM; in experiment [3] it was 5 µM; in [4], less than 2 µM; in experiment [5], less than 2 µM; in [8] it was less than 2 µM. For the same compound, the Activity in experiment [6] was less than 15%; in experiment [7] it was greater than 60%.
On to `C=C(CNCCO)[C@@H]1CC[C@]2(CO)CC[C@]3(C)[C@H](CC[C@@H]4[C@@]5(C)CCC(=O)C(C)(C)[C@@H]5CC[C@]43C)[C@@H]12`, for which the IC50 in experiment [9] was found to be 67 µM; in experiment [1], 45 µM; in experiment [2] it was 45 µM; in experiment [3], 47 µM; in [4], 10 µM; in [5] it was 47 µM. Moreover, the concentration for half-maximal inhibition (IC50) in [8] came out at 16 µM.
For `C=C(C)[C@@H]1CC[C@]2(C(=O)O)CC[C@]3(C)[C@H](CC[C@@H]4[C@@]5(C)CCC(NCc6ccc7c(c6)OCO7)C(C)(C)[C@@H]5CC[C@]43C)[C@@H]12` (some centres undefined), the IC50 in experiment [9] is greater than 75 µM; in experiment [1] it was greater than 75 µM; in experiment [2] it was 29 µM; in experiment [3], greater than 75 µM; in [4], greater than 75 µM; in experiment [5], 38 µM. In addition, the IC50 in [8] was greater than 75 µM.
On to `C=C(CO)[C@@H]1CC[C@]2(CO)CC[C@]3(C)[C@H](CC[C@@H]4[C@@]5(C)CC[C@H](NCCc6ccc(O)c(O)c6)C(C)(C)[C@@H]5CC[C@]43C)[C@@H]12`, for which the IC50 in experiment [9] turned out to be 18 µM; in experiment [1], 37 µM; in experiment [2] it was 24 µM; in experiment [3] it was 31 µM; in [4], 6 µM; in experiment [5], 34 µM. Besides, in [8], half-maximal inhibition (IC50) was put at 17 µM.
Turning to `C=C(CNCCO)[C@@H]1CC[C@]2(CO)CC[C@]3(C)[C@H](CC[C@@H]4[C@@]5(C)CCC(N)C(C)(C)[C@@H]5CC[C@]43C)[C@@H]12` (some centres undefined), the IC50 in [1] is less than 2 µM; in experiment [2], 6 µM; in experiment [3], 2 µM; in experiment [4], 5 µM; in [5] it was 5 µM; in [8] it was 12 µM. The Activity in experiment [6] was less than 15%; in experiment [7], greater than 60%.
On to `C=C(CNCCO)[C@@H]1CC[C@]2(CO)CC[C@]3(C)[C@H](CC[C@@H]4[C@@]5(C)CCC(NCCc6ccc(O)cc6)C(C)(C)[C@@H]5CC[C@]43C)[C@@H]12` (some centres undefined), for which the half-maximal inhibitory concentration (IC50) was less than 2 µM in [1]; 5 µM in experiment [2]; 4 µM in experiment [3]; 2 µM in experiment [4]; 40 µM in experiment [10]; less than 2 µM in [5]. For the same compound, the 50% inhibitory concentration (IC50) in experiment [8] came to 14 µM. Also, the Activity in [6] is less than 15%; in experiment [7], greater than 60%.
Regarding `C=C(CNCCc1ccc(O)cc1)[C@@H]1CC[C@]2(CO)CC[C@]3(C)[C@H](CC[C@@H]4[C@@]5(C)CCC(NCCO)C(C)(C)[C@@H]5CC[C@]43C)[C@@H]12` (some centres undefined), the IC50 came out at 5 µM in experiment [1]; 6 µM in experiment [2]; 5 µM in experiment [3]; 5 µM in experiment [4]; 2 µM in experiment [5]; 6 µM in experiment [8]. Further, the Activity in experiment [6] is less than 15%; in experiment [7] it was greater than 60%.
